Laboratory results published in ChEMBL document CHEMBL3244097, “Fluorinated retinoic acids and their analogues. 1. Synthesis and Biological activity of (4-methoxy-2,3,6-trimethylphenyl)nonatetraenoic acid analogues” (J Med Chem, 1979).

Key:
[1] = tested on: Mus musculus; experiment: Toxicity in mouse assessed as hypervitaminosis dose compound treated ip daily monday through friday in first week and monday through thursday in second week measured after 1 day of last injection; format: organism-based; settings: in vivo, 24 h
Procedure, shortened: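 Normal mice received retinoid suspended in water containing 0.1% carboxymethylcellulose and 0.01% Triton X-100, given intraperitoneally daily Monday–Friday in week 1 and Monday–Thursday in week 2. Hypervitaminosis, taken as the measure of toxicity, was scored 1 day after the last injection.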

[2] = tested on: Mus musculus; experiment: Antipapilloma activity against Hart Swiss albino mouse assessed as decrease in chemically-induced papillomas compound treated ip for 5 days/week for 2 weeks; format: functional
Procedure, shortened: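 At least four doses were used. ED50, the dose giving a 50% decrease in papilloma diameter, was read from a plot of percent decrease versus log dose, fitted by least squares, with a correlation coefficient reported.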

[3] = tested on: Mus musculus; experiment: Antipapilloma activity against Hart Swiss albino mouse assessed as decrease in chemically-induced papillomas at 40 mg/kg, ip for 5 days/week for 2 weeks; format: functional; parameters: scale not given: the % may be the effect or the level left; settings: route intraperitoneal
[4] = tested on: Mus musculus; experiment: Antipapilloma activity against Hart Swiss albino mouse assessed as decrease in chemically-induced papillomas at 20 mg/kg, ip for 5 days/week for 2 weeks; format: functional; parameters: scale not given: the % may be the effect or the level left; settings: route intraperitoneal
[5] = tested on: Mus musculus; experiment: Antipapilloma activity against Hart Swiss albino mouse assessed as decrease in chemically-induced papillomas at 10 mg/kg, ip for 5 days/week for 2 weeks; format: functional; parameters: scale not given: the % may be the effect or the level left; settings: route intraperitoneal
[6] = tested on: Mus musculus; experiment: Antipapilloma activity against Hart Swiss albino mouse assessed as decrease in chemically-induced papillomas at 5 mg/kg, ip for 5 days/week for 2 weeks; format: functional; parameters: scale not given: the % may be the effect or the level left; settings: route intraperitoneal
[7] = tested on: Mus musculus; experiment: Antipapilloma activity against Hart Swiss albino mouse assessed as decrease in chemically-induced papillomas at 2.5 mg/kg, ip for 5 days/week for 2 weeks; format: functional; parameters: scale not given: the % may be the effect or the level left; settings: route intraperitoneal
[8] = tested on: Mus musculus; experiment: Antipapilloma activity against Hart Swiss albino mouse assessed as decrease in chemically-induced papillomas at 1.25 mg/kg, ip for 5 days/week for 2 weeks; format: functional; parameters: scale not given: the % may be the effect or the level left; settings: route intraperitoneal
[9] = tested on: Mus musculus; experiment: Antipapilloma activity against Hart Swiss albino mouse assessed as decrease in chemically-induced papillomas at 80 mg/kg, ip for 5 days/week for 2 weeks; format: functional; parameters: scale not given: the % may be the effect or the level left; settings: route intraperitoneal
[10] = tested on: Mus musculus; experiment: Antipapilloma activity against Hart Swiss albino mouse assessed as decrease in chemically-induced papillomas at 600 mg/kg, ip once weekly for 2 weeks; parameters: scale not given: the % may be the effect or the level left; settings: route intraperitoneal
[11] = tested on: Mus musculus; experiment: Antipapilloma activity against Hart Swiss albino mouse assessed as decrease in chemically-induced papillomas at 1000 mg/kg, ip once weekly for 2 weeks; parameters: scale not given: the % may be the effect or the level left; settings: route intraperitoneal

Structure (SMILES)	Activity [1] [mg/kg/day]	ED50 [2] [mg/kg/day]	Activity [3] [%]	Activity [4] [%]	Activity [5] [%]	Activity [6] [%]	Activity [7] [%]	Activity [8] [%]	Activity [9] [%]	Activity [10] [%]	Activity [11] [%]
COC(=O)/C=C(C)/C=C/C(F)=C(C)/C=C/c1c(C)cc(OC)c(C)c1C	50	13.8	79	60	35	28					
COc1cc(C)c(/C=C/C(C)=C/C=C(F)/C(C)=C/C(=O)O)c(C)c1C	25	2.7			80	63	48	34			
CCOC(=O)/C=C(C)/C=C/C=C(C)/C=C/C1=C(C)CCCC1(C)C	50	48	36						47	76	85
CCOC(=O)/C=C(C)/C(F)=C/C(F)=C(C)/C=C/c1c(C)cc(OC)c(C)c1C	> 200	> 80							33		
CCOC(=O)/C(F)=C(C)/C=C/C=C(C)/C=C/C1=C(C)CCCC1(C)C	100	> 20		40							
CCOC(=O)/C=C(C)/C(F)=C/C=C(C)/C=C/C1=C(C)CCCC1(C)C	100	24.3	67	33	33				83		
COC(=O)/C=C(C)/C=C/C(F)=C(C)/C=C/C1=C(C)CCCC1(C)C	200	< 80							60		
CCOC(=O)/C(F)=C(C)/C=C/C=C(C)/C=C/c1c(C)cc(OC)c(C)c1C	12.5	> 10			37						
CCOC(=O)/C=C(C)/C(F)=C\C=C(C)\C=C\c1c(C)cc(OC)c(C)c1C	200	80							56		
COC(=O)/C=C(C)/C=C/C(F)=C(C)\C=C\c1c(C)cc(OC)c(C)c1C	200	> 80							17		
COC(=O)/C=C(C)/C=C/C=C(C)/C(F)=C/c1c(C)cc(OC)c(C)c1C	> 200	> 80							3		
CCOC(=O)/C=C(C)/C=C/C=C(C)/C=C(\F)c1c(C)cc(OC)c(C)c1C		> 40	40								
CCOC(=O)/C=C(C)/C=C/C=C(C)/C=C(/F)c1c(C)cc(OC)c(C)c1C		> 40	26								
CCOC(=O)/C(F)=C(C)/C(F)=C/C=C(C)/C=C/c1c(C)cc(OC)c(C)c1C	> 200	> 80							17		
CCOC(=O)/C(F)=C(C)/C=C/C(F)=C(C)/C=C/c1c(C)cc(OC)c(C)c1C	> 200	> 80							35		
CCOC(=O)\C=C(/C=C/C=C(C)/C=C/c1c(C)cc(OC)c(C)c1C)C(F)(F)F	> 200	> 80							-2		
COC(=O)/C=C(C)/C=C/C=C(\C=C\c1c(C)cc(OC)c(C)c1C)C(F)(F)F	> 200	> 80							25		
COc1cc(C)c(/C=C/C(C)=C(F)/C=C/C(C)=C/C(=O)O)c(C)c1C	50	7.1		87	54	30	28				
CCNC(=O)/C=C(C)/C(F)=C/C=C(C)/C=C/c1c(C)cc(OC)c(C)c1C	50	< 10		67	73						
CCNC(=O)/C=C(C)/C=C/C(F)=C(C)/C=C/c1c(C)cc(OC)c(C)c1C	200	80							53		
CCOC(=O)/C=C(C)/C(F)=C/C=C(C)/C=C/c1c(C)cc(OC)c(C)c1C	50	4	69	62	76	43			82		
COC(=O)/C=C(C)/C=C(F)/C=C(C)/C=C/c1c(C)cc(OC)c(C)c1C (mixture of isomers)	> 200	> 80							25		
COc1cc(C)c(/C=C/C(C)=C/C=C/C(C)=C/C(=O)O)c(C)c1C [ACITRETIN]	100	12.5	90	66	43	18					
CCOC(=O)/C=C(C)/C=C/C=C(C)/C=C/c1c(C)cc(OC)c(C)c1C [ETRETINATE]	100	80	33	29	9				47		
CCNC(=O)/C=C(C)/C=C/C=C(C)/C=C/c1c(C)cc(OC)c(C)c1C [MOTRETINIDE]	50	19.2	73.8	54	23	11					
